LMPTP block: blocks human LMPTP phosphatase. P24666. recombinant LMPTP-A, OMFP fluorogenic substrate, fluorescence intensity. inhibition, % at 20 µM. 360,000 compounds, 0.22% hits. AID 651560;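 active means compounds that cut the enzyme signal by at least half of the control window in the single-dose screen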
Target sequence (P24666 whole entry, looked up): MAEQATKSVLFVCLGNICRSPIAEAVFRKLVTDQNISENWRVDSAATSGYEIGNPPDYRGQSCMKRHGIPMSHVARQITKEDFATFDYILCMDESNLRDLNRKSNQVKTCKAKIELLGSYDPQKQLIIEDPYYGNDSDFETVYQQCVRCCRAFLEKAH
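test system = LMPTP-A | amount = 0.625 nM LMPTP-A final | reagent = fluorogenic phosphatase substrate OMFP at 400 µM final | incubation = 50 min at room temperature | benchmarks = no-enzyme low control, uninhibited high control | medium = Bis-Tris pH 6.0, DTT, detergent | signal = fluorescence intensity of OMFP turnover product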
DSG3 Ab inh: human desmoglein-3 autoantibody binding inhibition; P32926; DSG3-coupled beads, scFv-anti-DSG3-GFP binding, flow cytometry; stronger effect = lower value; binding (percent of control), % at 10 µM; 310,000 compounds, 0.48% hits;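 active means binding more than 3 SD below its plate's average and above zero; inconclusive means below that plate limit but binding exactly zero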;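 further: hits lower antibody fragment binding to DSG3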
Scp1 inh: blocks human Scp-1 phosphatase activity | Q9GZU7 | Recombinant Scp1, phosphopeptide, malachite green phosphate absorbance | inhibition, % at 20 µM | 340,000 compounds, 0.88% hits | AID 493091;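 active means inhibition above about 50% at 20 µM, limit read from the data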
Target sequence (Q9GZU7 76-261 limits assumed): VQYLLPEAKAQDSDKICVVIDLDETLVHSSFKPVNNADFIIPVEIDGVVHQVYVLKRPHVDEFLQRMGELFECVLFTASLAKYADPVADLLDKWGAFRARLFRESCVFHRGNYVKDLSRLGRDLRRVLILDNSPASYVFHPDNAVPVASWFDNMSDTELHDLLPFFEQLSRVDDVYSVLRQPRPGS
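Incubation: 45 min enzyme reaction at room temperature / System: truncated SCP-1 phosphatase (76-261aa) / Reagent: Phospho 17-mer peptide substrate / Buffer or medium: Acidic Tris acetate buffer with magnesium and detergent / Signal: absorbance at 630 nm / Doses: one concentration, 20 µM, with 1.0% DMSO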
STEP block: inhibitors of human striatal-enriched phosphatase STEP. P54829. recombinant STEP, OMFP fluorogenic substrate, fluorescence. inhibition, % at 20 µM. 360,000 compounds, 0.25% hits;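 active means inhibition at 20 µM, scaled per plate between control wells, above about 37%, limit read from the data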
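Assay system: isolated STEP enzyme / Timing: 20 min at room temperature, dark / Doses: 20 µM, 1% DMSO / Technique: fluorescence intensity, excitation 480 nm, emission 540 nm / Reagent: fluorogenic phosphatase substrate OMFP at 25 µM final / Measure: percent inhibition scaled to no-enzyme and uninhibited-enzyme controls, plate-pattern corrected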
SUMO1-SIM PPI: modulators of human SUMO1-mediated protein-protein interactions; P63165; SUMO1 binding to a labelled peptide, TR-FRET, 1 h; inhibition, % at 20 µM; 360,000 compounds, 0.33% hits; AID 602429; in the data active means inhibition above about 37%
Target sequence (P63165 whole entry, looked up): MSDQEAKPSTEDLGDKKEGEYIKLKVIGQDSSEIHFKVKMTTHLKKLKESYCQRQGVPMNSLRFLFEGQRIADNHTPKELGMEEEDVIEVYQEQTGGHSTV
A number is an active result; – = inactive; ? = inconclusive; · = no result given. A selection: hits, their analogues and other compounds. The true share with any hit is near 1.7%.

SMILES	LMPTP block	DSG3 Ab inh	Scp1 inh	STEP block	SUMO1-SIM PPI
O=C(CNC(=O)c1cccc(N2C(=O)c3ccccc3C2=O)c1)Nc1ccc(F)c(F)c1	–	–	–	–	–
Cc1cccc(N=C2NC(=O)/C(=C/c3cccn3C)S2)c1C	–	–	–	–	–
COc1ccccc1NCC(=O)N1CCN(S(=O)(=O)c2ccccc2)CC1	–	·	–	–	–
Cn1c(SCC(=O)NC2CCCCC2)nnc1-c1cccc(N)c1	–	·	–	–	40.5
Cc1ccc2oc(-c3ccc(NC(=O)c4ccncc4)cc3O)nc2c1	–	–	–	–	–
O=C(NN1C(=O)CSC1=S)c1cccnc1	–	–	–	–	59.7
N#CC(C(=O)Nc1cccc(Cl)c1)=C1Nc2ccccc2N1	–	–	–	–	62
O=C(Cc1c(F)cccc1Cl)OCC(=O)c1ccc[nH]1	–	–	–	–	–
O=C(NCc1cccnc1)c1cc(C2CCCCN2C(=O)c2ccc(Cl)cc2)on1 (stereo not given)	–	·	·	–	–
COC(=O)c1sc(NC(=S)NC(=O)c2ccccc2F)nc1C	72.6	–	–	–	–
Cc1cccc(NC(=O)CN2C(=O)S/C(=C\c3ccccn3)C2=O)c1	–	–	–	–	–
Cc1c(Cl)cccc1NC(=S)NCc1cccs1	–	–	–	–	–
Cc1ccc(C(=O)Nc2ccc3c(c2)C(=O)NC3=O)cc1	–	–	–	–	–
N#Cc1nc(-c2ccc(OCc3ccc(Cl)cc3)cc2)oc1N1CCC(C(N)=O)CC1	–	–	–	–	71.4
CC1=CCC2C(=O)N(c3ccc(C)c(Br)c3)C(=O)C2C1 (stereo not given)	–	48	–	–	–
Fc1ccc(Oc2ncccn2)c(F)c1	–	–	–	–	–
COc1ccccc1NC(=O)c1cc(N)cc(C(=O)Nc2ccccc2OC)c1	–	–	–	–	–
CCCN1C(=O)CC(c2ccc(OC)c(OC)c2)C1=O (stereo not given)	47.1	·	·	–	–
CC1(C)COC(Cc2ccccc2)=N1	–	–	·	–	–
CC1(C(=O)N2CCC(CO)(Cc3cccc(C(F)(F)F)c3)CC2)CC1	–	97.5	–	–	–
COc1ccc(N=c2oc3c(OC)cccc3cc2C(=O)NCc2ccco2)cc1OC	–	–	–	–	–
Cc1cccc(CNC(=O)Nc2nnc([C@H]3C[C@H](O)[C@@H](CO)O3)s2)c1	–	·	·	–	–
CCN1CCN(C(=O)c2ccc(CS(=O)Cc3ccc(C)cc3)o2)CC1 (stereo not given)	–	74	–	–	–
CCOc1ccc(S(=O)(=O)N(CC)CC)cc1NC(=O)c1ccc(N2CCCC2=O)cc1	–	–	–	–	–
Cc1cc(-c2cccc([N+](=O)[O-])c2)nc2ccc3ccccc3c12	–	-1.4	–	–	–
SMILES	LMPTP block	DSG3 Ab inh	Scp1 inh	STEP block	SUMO1-SIM PPI
COc1cc(/C=N/Nc2ccc(S(N)(=O)=O)cc2[N+](=O)[O-])cc(OC)c1O	–	82.8	–	–	–
COc1ccc2nc(C)cc(N/N=C/c3cccc(OC)c3O)c2c1	–	–	–	–	–
CC(=O)Nc1cccc(NC(=O)c2ccc(C(=O)Nc3cccc(NC(C)=O)c3)nc2)c1	–	–	–	–	–
O=C(/C=C/c1ccco1)Nc1ccccn1	–	–	–	–	–
Cc1c(N)c(C(C)(C)C)cc(C(C)(C)C)c1[N+](=O)[O-]	–	–	–	–	–
Nc1ccc(-c2nc3ccc(N)cc3[nH]2)cc1	–	–	–	–	–
COc1ccc(/C=N\NC(=O)c2ccc(Cn3cc(Br)c([N+](=O)[O-])n3)o2)c(OC)c1C	–	65	–	–	–
CC(C)=C1SC(N2CCN(c3cccc(C(F)(F)F)c3)CC2)=NC1=O	–	42	–	–	–
CCOc1ccc(C(=O)Nc2ccc3[nH]ncc3c2)cc1	–	–	–	–	–
CC1=NN(c2nc(N)nc(/C(C#N)=C/c3ccc([N+](=O)[O-])o3)n2)C(C)(C)C1	–	·	64	–	–
Cc1oc(-c2cc(F)ccc2F)nc1CN1CCN(c2cnccn2)CC1	–	–	–	–	43.8
O=C(c1cc2cc(Cl)ccc2[nH]1)N1CCN(Cc2ccc3c(c2)OCO3)CC1	–	–	–	–	–
c1ccc2c(NCCc3c[nH]c4ccccc34)c3ccccc3nc2c1	56.9	–	–	–	–
Nc1ccc2cc3[nH]c4cc(N)ccc4c3nc2c1	57.7	–	–	–	–
CC(C)CCNC(=O)CN(CC1CCCO1)C(=O)CCC(=O)Nc1nccs1 (stereo not given)	–	·	–	–	–
Cc1c(Br)c(O)c(Br)c(O)c1/C=N/n1c(-c2ccccc2)n[nH]c1=S	–	–	90	–	–
Cc1cc2oc(=O)cc(-c3ccccc3)c2c(C)c1-c1ccc(F)c(Cl)c1	–	74	–	–	–
CC(C)CN(CC(C)C)c1nn[nH]n1	–	86	–	–	–
Clc1cccc(-c2ccc(C3Nc4cccc5cccc(c45)N3)o2)c1	53	–	–	–	–
CCCn1nc(NC(=O)c2ccccn2)c2cc3cc(C)ccc3nc21	–	–	–	–	–
Cc1cccc(-n2ccc(=O)c(C(=O)Nc3ccc(S(=O)(=O)Nc4nccs4)cc3)n2)c1	–	?	–	–	–
CCCNS(=O)(=O)c1ccc(OC)c(Cl)c1Cl	–	–	–	–	–
O=C1N=C(N2C=CC(=C3C=CNC=C3)C=C2)/C(=C/N=NC(=O)c2ccccc2)S1	–	·	–	–	–
O=C(COc1ccc(/C=N/NC(=O)c2ccccc2Br)cc1)Nc1ccccc1	–	–	–	–	–
O=C(N/N=C/c1ccccc1O)c1cccc(C(F)(F)F)c1	–	–	53	–	–
SMILES	LMPTP block	DSG3 Ab inh	Scp1 inh	STEP block	SUMO1-SIM PPI
Cc1cccc2c(CC(=O)O)noc12	–	·	–	–	–
CC1(C)C(=O)Nc2ccccc2N1C(=O)COc1ccc(C#N)cc1	–	·	–	–	–
Cc1ccccc1C(=O)NNC1CC(=O)N(c2ccc3c(c2)OCCO3)C1=O (stereo not given)	–	–	–	–	–
O=C(Nc1ccc2oc(-c3ccccc3)nc2c1)c1ccc2c(c1)OCCO2	–	–	–	–	–
CCOC(=O)c1ccccc1N/C=C/C(=O)c1ccccc1	–	36	–	–	–
COc1ccccc1Cc1c(-c2ccco2)nc2ccc(Br)cn12	–	·	·	–	–

Screening results deposited in PubChem BioAssay by several laboratories.
